Experimental data from ChEMBL document CHEMBL1795327, “Novel 4-phenylpiperidine-2,6-dione derivatives. Ligands for α₁-adrenoceptor subtypes” (Eur J Med Chem, 2011).
The source made the active and inactive calls. No cut-off for these calls is given here.

How the values were obtained:
[1] = target: T1, Alpha-1A adrenergic receptor (Homo sapiens, UniProt P35348); experiment: Displacement of [125I]BE-2254 from human adrenergic alpha1A receptor expressed in HEK293 cells; type: cell-based
T1 sequence (P35348 whole entry): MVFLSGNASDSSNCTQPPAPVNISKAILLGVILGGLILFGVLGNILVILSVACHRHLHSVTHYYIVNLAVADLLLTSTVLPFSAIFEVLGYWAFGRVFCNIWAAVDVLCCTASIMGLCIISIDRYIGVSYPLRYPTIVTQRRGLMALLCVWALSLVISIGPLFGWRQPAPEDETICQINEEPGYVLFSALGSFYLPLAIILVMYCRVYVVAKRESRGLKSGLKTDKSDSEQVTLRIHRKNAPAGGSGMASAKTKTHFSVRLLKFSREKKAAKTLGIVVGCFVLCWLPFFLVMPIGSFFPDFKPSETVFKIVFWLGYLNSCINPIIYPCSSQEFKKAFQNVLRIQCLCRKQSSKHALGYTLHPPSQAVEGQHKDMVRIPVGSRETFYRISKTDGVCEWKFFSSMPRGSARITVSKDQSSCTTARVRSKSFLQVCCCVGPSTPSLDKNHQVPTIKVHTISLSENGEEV
Method in brief: (§1)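 Membranes came from HEK293 cells stably expressing human α1A-, α1B- or α1D-AR, selected with geneticin. Cells were washed in PBS pH 7.6, homogenized, and spun at 30,000 × g for 10 min. The radioligand was [125I]BE 2254. Affinities are pKi, given as mean ± SE of three experiments run in duplicate.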

[2] = target: T2, Alpha-1B adrenergic receptor (Homo sapiens, UniProt P35368); experiment: Displacement of [125I]BE-2254 from human adrenergic Alpha-1B receptor expressed in HEK293 cells; type: cell-based; method in brief: as §1
T2 sequence (P35368 whole entry): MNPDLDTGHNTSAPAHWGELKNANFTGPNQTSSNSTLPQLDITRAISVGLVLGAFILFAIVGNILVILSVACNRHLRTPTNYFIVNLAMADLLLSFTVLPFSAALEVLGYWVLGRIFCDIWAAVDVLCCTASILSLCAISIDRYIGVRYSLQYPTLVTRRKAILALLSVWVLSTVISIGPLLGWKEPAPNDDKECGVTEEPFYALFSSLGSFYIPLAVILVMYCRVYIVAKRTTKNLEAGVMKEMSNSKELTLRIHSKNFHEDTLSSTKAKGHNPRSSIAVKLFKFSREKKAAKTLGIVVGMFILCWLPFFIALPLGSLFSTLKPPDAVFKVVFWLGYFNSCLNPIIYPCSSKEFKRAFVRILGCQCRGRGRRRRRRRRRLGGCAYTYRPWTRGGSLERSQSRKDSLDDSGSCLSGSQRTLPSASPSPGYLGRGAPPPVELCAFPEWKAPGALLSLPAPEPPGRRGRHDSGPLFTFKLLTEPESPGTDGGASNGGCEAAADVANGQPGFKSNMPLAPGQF

[3] = target: T3, Alpha-1D adrenergic receptor (Homo sapiens, UniProt P25100); experiment: Displacement of [125I]BE-2254 from human adrenergic Alpha-1D receptor expressed in HEK293 cells; type: cell-based; method in brief: as §1
T3 sequence (P25100 whole entry): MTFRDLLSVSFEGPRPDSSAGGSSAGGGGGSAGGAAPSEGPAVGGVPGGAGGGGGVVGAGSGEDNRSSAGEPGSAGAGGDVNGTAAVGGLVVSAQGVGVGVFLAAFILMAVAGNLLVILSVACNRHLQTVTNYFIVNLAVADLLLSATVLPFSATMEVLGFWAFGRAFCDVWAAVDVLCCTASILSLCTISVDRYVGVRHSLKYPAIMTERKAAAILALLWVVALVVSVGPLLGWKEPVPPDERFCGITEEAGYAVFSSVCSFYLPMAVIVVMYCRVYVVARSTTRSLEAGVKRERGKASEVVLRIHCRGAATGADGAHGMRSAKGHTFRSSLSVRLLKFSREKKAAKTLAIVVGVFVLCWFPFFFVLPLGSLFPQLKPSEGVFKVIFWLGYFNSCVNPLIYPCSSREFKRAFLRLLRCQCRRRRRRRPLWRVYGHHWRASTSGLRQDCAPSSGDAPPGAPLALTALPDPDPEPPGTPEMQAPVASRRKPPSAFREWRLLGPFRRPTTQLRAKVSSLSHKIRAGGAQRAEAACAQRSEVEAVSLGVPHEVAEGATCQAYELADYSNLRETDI

[4] = target: T4, Alpha-1A adrenergic receptor (Homo sapiens) (UniProt P35348); experiment: Antagonist activity at human adrenergic alpha1A receptor expressed in HEK293 cells assessed as [3H]inositol phosphate formation at 10 uM by scintillation counting; type: functional, cell-based
T4 sequence (whole entry): T1 sequence (P35348 whole entry)
Method in brief: (§2)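 Stably transfected HEK293 cells expressing human α1A-, α1B- or α1D-AR were labelled with myo-[3H]inositol and moved to Krebs Ringer bicarbonate buffer containing LiCl. They were incubated 60 min with or without NE, in the presence or absence of test compound. After a formic acid stop and sonication, [3H]InsPs were separated by anion-exchange chromatography and counted by scintillation.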

[5] = target: T3, Alpha-1D adrenergic receptor; experiment: Antagonist activity against human cloned adrenergic Alpha-1D receptor expressed in HEK293 cells assessed as inhibition of norepinephrine-induced [3H]inositol phosphate hydrolysis by scintillation counting; type: functional, cell-based
Method in brief: (§3)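 HEK293 cells stably transfected with human α1A-, α1B- or α1D-AR cDNA were prelabelled with myo-[3H]inositol, then given Krebs Ringer bicarbonate buffer with LiCl. Cells were incubated 60 min with or without NE and graded compound concentrations. The reaction was stopped with 20 mM formic acid. [3H]InsPs were isolated by anion exchange and counted by scintillation. Values (±SE) came from concentration-response inhibition curves.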

[6] = target: T1, Alpha-1A adrenergic receptor; experiment: Antagonist activity at human adrenergic alpha1A receptor expressed in HEK293 cells assessed as inhibition of norepinephrine-induced [3H]inositol phosphate hydrolysis by scintillation counting; type: functional, cell-based; method in brief: as §3
[7] = target: T2, Alpha-1B adrenergic receptor; experiment: Antagonist activity against human cloned adrenergic Alpha-1B receptor expressed in HEK293 cells assessed as inhibition of norepinephrine-induced [3H]inositol phosphate hydrolysis by scintillation counting; type: functional, cell-based; method in brief: as §3
[8] = target: T5, Alpha-1D adrenergic receptor (Homo sapiens) (UniProt P25100); experiment: Antagonist activity at human adrenergic Alpha-1D receptor expressed in HEK293 cells assessed as [3H]inositol phosphate formation at 10 uM by scintillation counting; type: functional, cell-based; method in brief: as §2
T5 sequence (whole entry): T3 sequence (P25100 whole entry)

[9] = target: T6, Alpha-1B adrenergic receptor (Homo sapiens) (UniProt P35368); experiment: Antagonist activity at human adrenergic Alpha-1B receptor expressed in HEK293 cells assessed as [3H]inositol phosphate formation at 10 uM by scintillation counting; type: functional, cell-based; method in brief: as §2
T6 sequence (whole entry): T2 sequence (P35368 whole entry)

[10] = target: T2, Alpha-1B adrenergic receptor; experiment: Binding affinity to adrenergic Alpha-1B receptor
Method in brief: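 Human α1B-adrenoceptor stably expressed in HEK293 cells, transfected with a pRSVICAT vector and selected with geneticin. Membranes were prepared by scraping cells, homogenizing them and centrifuging at 30,000 × g for 10 min. Values are pKi, mean ± SE of three experiments run in duplicate.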

SMILES	Ki [1] [nM]	Ki [2] [nM]	Ki [3] [nM]	other results
O=C1CC(c2ccc(Cl)cc2)CC(=O)N1CCN1CCN(c2ccccc2Cl)CC1	6920	10000	1510	–
COc1ccc(Cl)cc1N1CCN(CCCN2C(=O)CC(c3ccccc3)CC2=O)CC1	191	331	389	–
COc1ccccc1N1CCN(CCN2C(=O)CC3(CCc4ccccc43)CC2=O)CC1	3390	5010	912	–
COc1ccc(Cl)cc1N1CCN(CCCCN2C(=O)CC(C)(c3ccccc3)CC2=O)CC1	95.5	151	77.6	–
COc1ccccc1N1CCN(CCN2C(=O)CC(c3ccc(Cl)cc3)CC2=O)CC1	1700	112	692	–
O=C1CC(c2ccccc2)CC(=O)N1CCN1CCN(c2ccccc2Cl)CC1	3240	2240	631	–
COc1ccccc1N1CCN(CCn2c(=O)[nH]c3c([nH]c4ccccc43)c2=O)CC1	–	–	–	pKi ([1]; hek293): 9.57
CC(C)(C)c1ccc(N2CCN(CCn3c(=O)[nH]c4c([nH]c5ccccc54)c3=O)CC2)cc1	–	–	–	pKi ([3]; hek293): 7.7
COc1ccccc1N1CCN(CCN2C(=O)CC(c3ccccc3)CC2=O)CC1	3470	7410	1320	–
COc1ccccc1N1CCN(CCN2C(=O)CC3(CCCC3)CC2=O)CC1	–	–	–	Ki [10]: 50.1 nM
COc1ccccc1N1CCN(CCCCN2C(=O)CC3(CCc4ccccc43)CC2=O)CC1	9.77	72.4	16.2	Activity [4]: inactive; Ki [5]: 5.01 nM; Ki [6]: 10 nM; Ki [7]: 20 nM; Activity [8]: inactive; Activity [9]: inactive

Second part, led by results:

Ki [1] [nM]	Ki [2] [nM]	Ki [3] [nM]	SMILES	other results
63.1	234	75.9	COc1ccccc1N1CCN(CCCN2C(=O)CC3(CCc4ccccc43)CC2=O)CC1	–
22.4	56.2	14.5	COc1ccccc1N1CCN(CCCCN2C(=O)CC(C)(c3ccccc3)CC2=O)CC1	Activity [4]: inactive; Ki [5]: 0.501 nM; Ki [6]: 31.6 nM; Ki [7]: 7.94 nM; Activity [8]: inactive; Activity [9]: inactive
21.9	97.7	30.9	COc1ccccc1N1CCN(CCCCCN2C(=O)CC(c3ccccc3)CC2=O)CC1	–
28.2	126	69.2	COc1ccccc1N1CCN(CCCN2C(=O)CC(c3ccc(Cl)cc3)CC2=O)CC1	–
67.6	245	72.4	COc1ccccc1N1CCN(CCCCN2C(=O)CC(c3ccc(Cl)cc3)CC2=O)CC1	–
1.82	24	15.8	COc1ccccc1N1CCN(CCCCN2C(=O)CC(c3ccccc3)CC2=O)CC1	Activity [4]: inactive; Ki [5]: 2 nM; Ki [6]: 2.51 nM; Ki [7]: 3.98 nM; Activity [8]: inactive; Activity [9]: inactive
49	135	63.1	O=C1CC(c2ccc(Cl)cc2)CC(=O)N1CCCN1CCN(c2ccccc2Cl)CC1	–
36.3	107	38.9	COc1ccc(Cl)cc1N1CCN(CCCCN2C(=O)CC(c3ccccc3)CC2=O)CC1	–
34.7	195	97.7	COc1ccc(Cl)cc1N1CCN(CCCN2C(=O)CC(C)(c3ccccc3)CC2=O)CC1	–
10.2	129	51.3	COc1ccccc1N1CCN(CCCN2C(=O)CC(C)(c3ccccc3)CC2=O)CC1	–
47.9	112	43.7	O=C1CC(c2ccccc2)CC(=O)N1CCCN1CCN(c2ccccc2Cl)CC1	–
20.9	209	53.7	COc1ccccc1N1CCN(CCCCN2C(=O)CC(c3ccc([N+](=O)[O-])cc3)CC2=O)CC1	–
46.8	112	45.7	COc1ccccc1N1CCN(CCCN2C(=O)CC(c3ccccc3)CC2=O)CC1	–
14.1	129	67.6	COc1ccccc1N1CCN(CCCN2C(=O)CC(c3ccc([N+](=O)[O-])cc3)CC2=O)CC1	–
15.8	30.2	33.9	O=C1CC(c2ccccc2)CC(=O)N1CCCCN1CCN(c2ccccc2Cl)CC1	–
